From PubChem
EBV gp42 inh – Epstein-Barr virus gp42 inhibitors, primary screen, biochemical, uHTS, fluorescence polarization; inhibition, % (tested at 21.74 µM); Glycoprotein 42 (Epstein-Barr virus (strain AG876)), Q1HVG2; 220,000 tested, 0.42% active; Fluorescence polarization binding assay, mP read-out; in the data active = inhibition above about 50%
Target sequence (Q1HVG2 whole entry, looked up): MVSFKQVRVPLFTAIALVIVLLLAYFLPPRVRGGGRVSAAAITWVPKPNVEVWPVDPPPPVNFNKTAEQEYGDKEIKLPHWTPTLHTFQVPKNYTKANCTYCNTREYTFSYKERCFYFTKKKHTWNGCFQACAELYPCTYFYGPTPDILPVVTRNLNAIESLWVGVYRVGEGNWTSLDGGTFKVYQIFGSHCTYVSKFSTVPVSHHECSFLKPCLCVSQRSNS
NCF1 inh – p47phox/p22phox peptide binding inhibitors, primary screen, biochemical, uHTS, NADPH oxidase regulatory subunit | Neutrophil cytosol factor 1 (Homo sapiens), P14598 | fluorescence polarization, 2 h | inhibition, % at 24.7 µM | 220,000 tested, 0.53% active | AID 1274, 2008
14-3-3 Bad PPI – inhibitors of 14-3-3 zeta/Bad binding, primary screen, biochemical, TR-FRET, bovine 14-3-3 zeta. TR-FRET 14-3-3zeta/Dy647-pBad peptide displacement, 1 h. inhibition, % at 21.7 µM. 220,000 tested, 0.71% active;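 active = inhibition above about 70%, limit read from the data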
Target sequence (P63103 whole entry, looked up): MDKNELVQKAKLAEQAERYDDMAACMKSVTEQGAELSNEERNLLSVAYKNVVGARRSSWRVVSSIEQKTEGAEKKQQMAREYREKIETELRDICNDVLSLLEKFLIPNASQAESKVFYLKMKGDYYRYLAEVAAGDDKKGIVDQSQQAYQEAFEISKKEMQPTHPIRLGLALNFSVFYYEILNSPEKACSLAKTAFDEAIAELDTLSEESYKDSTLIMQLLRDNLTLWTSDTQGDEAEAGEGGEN
RBBP9 inhibitor – human RBBP9 inhibitors, primary screen, biochemical, fluorescence polarization, FP-Rh probe, HTS; recombinant RBBP9; Serine hydrolase RBBP9 (Homo sapiens), O75884; inhibition, % at 7.94 µM; 220,000 tested, 0.2% active; AID 1515, 2009;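 active = inhibition above the campaign mean of all tested compounds plus 3 SD, cut at about 14% in these data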
Target sequence (O75884 whole entry, looked up): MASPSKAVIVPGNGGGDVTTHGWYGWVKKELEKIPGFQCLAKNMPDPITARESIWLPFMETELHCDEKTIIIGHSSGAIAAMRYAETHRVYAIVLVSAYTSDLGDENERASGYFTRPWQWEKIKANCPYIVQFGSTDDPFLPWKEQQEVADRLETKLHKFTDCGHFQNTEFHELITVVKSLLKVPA
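Test system: recombinant human RBBP9; Timing: 30 min then 45 min, 25 °C; Detection: fluorescence polarization; Control set: RBBP9 with DMSO as uninhibited control, no-protein wells as full inhibition; Compound dosing: one concentration, 7.94 µM nominal, 0.794% DMSO; Probe or stimulus: FP-Rh activity-based probe, 375 nM before mixing.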
WT yeast gro inh – growth inhibition of WT strain, primary screen, mitochondrial fusion inhibitor project, WT and mutant strains, chemical genetic | mitochondrial fusion phenotypic screen | inhibition, % at 10 µM | 190,000 tested, 2.1% active; in the data active = inhibition above about 58%; tested in S. cerevisiae
eIF4E-4G inh – eIF4E–eIF4G protein interaction inhibitors, primary screen, biochemical, uHTS, TR-FRET, eIF4GI fragment. Eukaryotic translation initiation factor 4E (Mus musculus) + Eukaryotic translation …. TR-FRET eIF4E-eIF4GI(517-606) binding, 2 h. inhibition, % at 21.7 µM. 220,000 tested, 0.37% active
Each line names hits and unclear results; the compound was inactive in the other large screens; [ ] = remark or other dose. An excerpt weighted towards active compounds, which were near 3.7% of everything screened.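 Rule for the calls, unless noted: active = inhibition above about 30% (limit read from the data); inactive = the rest.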

CC1=NN(/C(=N\c2nnc(C)s2)Nc2ccc(C(C)(C)C)cc2)[C@H](c2ccc(C)cc2)S1	WT yeast gro inh 79.8
CC1(C)CC(N=Cc2c(O)n(Cc3ccc4c(c3)OCO4)c(=O)c3ccccc23)CC(C)(C)N1	none
FC(F)(F)c1ccc(C2[C@H]3CN(CC4CCCCC4)[C@H](c4ccccc4)C34CC2(c2cccnc2)C4)cc1 (stereo partly drawn)	none (no result: RBBP9 inhibitor, WT yeast gro inh)
O=C1c2cccc3cccc(c23)C(=O)N1/N=C/c1ccc(O)cc1O	none
CCc1ccc(-c2cn(C3CCCCC3)c(=S)[nH]2)cc1	WT yeast gro inh 68
O=C(CCSCc1ccccc1Cl)N1CCN(c2cccc(Cl)c2)CC1	WT yeast gro inh 60.7
CN1CCc2nc3sc(C(=O)C45CC6CC(CC(C6)C4)C5)c(N)c3cc2C1	NCF1 inh 47.8, 14-3-3 Bad PPI 80.5[fluorescence artefact?]
Cc1ccc(SCCNC(=S)Nc2cc(C)cc(C)c2)cc1	WT yeast gro inh 76
Cc1ccc(-c2nnn3c2nc(Cl)c2ccccc23)cc1	14-3-3 Bad PPI 91
Clc1ccc(Cn2c(/C=C/c3ccco3)nc3ccccc32)cc1	WT yeast gro inh 76
COc1cccc(C(=O)N(Cc2nc(-c3ccc(C)cc3)no2)C(C)C)c1	none
CC(=O)Oc1c(Cl)cc(Cl)cc1/C=C/c1ccc2ccccc2n1	WT yeast gro inh 83.0
O=C(Nc1nc(=S)ss1)c1ccc(Cl)cc1Cl	14-3-3 Bad PPI 80
C(=N\n1cnc2ccccc21)/c1cccnc1	none
N#CCCN(C(=O)COc1ccc(F)cc1Br)c1ccccc1F	none
O=C(Nc1cccc(F)c1)NC1CCN(Cc2ccccc2)CC1	none
CCOc1cc(CNn2cn[nH]c2=S)cc(Cl)c1OCc1ccccc1F	WT yeast gro inh 69.1
CCCCNC(=S)N/N=C/c1ccccc1F	none
O=C(N/N=C/c1c[nH]c2ccccc12)C1CC1(c1ccccc1)c1ccccc1 (stereo not drawn)	WT yeast gro inh 81
C=CCn1c(SCC#N)nnc1-c1ccc2ncccc2c1	eIF4E-4G inh 97.6 (no result: WT yeast gro inh)
CCOC(=O)C1=C(Cc2ccc(C)cc2)C(=O)c2ccccc2C1=O	none
CCN(CC(=O)NCCC1=CCCCC1)S(=O)(=O)c1ccccc1	none (no result: WT yeast gro inh)
O=C1CNC(=S)N1CCc1ccc(O)c(O)c1	none (no result: WT yeast gro inh)
O=C(Cc1ccc([N+](=O)[O-])cc1)c1ccc(O)cc1O	none (no result: WT yeast gro inh)
CCNc1cc(N2CCCC2)ccc1[N+](=O)[O-]	none
Cc1ccc(Cn2cc(SCC(N)=O)c3ccccc32)cc1	NCF1 inh 37
Cc1cc(C(=O)N2CCN(C/C=C/c3ccccc3)CC2)cs1	NCF1 inh 54
CC(C)=CCc1c(O)ccc(C(=O)Cc2ccccc2)c1O	WT yeast gro inh 81
Cc1ccc(NC(=O)NCCSc2ccc(C)cc2)cc1	none
O=C(/C=C/Nc1ccc(F)cc1)c1ccc(Oc2ncccn2)cc1	none
Cc1ccc(C(=O)c2cc(C)sc2NC(=O)CN2CCN(C(=O)c3ccco3)CC2)cc1	WT yeast gro inh 78.7
COC(=O)c1cc(NS(=O)(=O)c2ccc(N3CCC(C)CC3)c([N+](=O)[O-])c2)cc(C(=O)OC)c1	none
CN(Cc1nc(-c2cnccn2)no1)Cc1n[nH]c2c1CCCC2	none
Cc1snnc1C(=O)NC(=S)Nc1ccccc1	none (no result: WT yeast gro inh)
Cc1cc(C)c(Cn2cnc3ccccc32)c(C)c1	none
O=[N+]([O-])c1ccc(N/N=C/c2c[nH]c3ccccc23)c(S(=O)(=O)Nc2ccc(Cl)cc2)c1	WT yeast gro inh 95
CC(O)c1nc2ccc(C(=O)O)cc2[nH]1 (stereo not drawn)	none (no result: WT yeast gro inh)
COc1ccc([N+](=O)[O-])cc1NC(=O)C(C)OC(=O)c1ccccn1 (stereo not drawn)	none
CN(C(=S)NCCN1CCOCC1)C(c1ccccc1)c1ccccc1	none
O=C(CSc1nc(-c2ccc(F)cc2)nc2ccc(F)cc12)Nc1cccc(C(=O)O)c1	none
Cc1cccc2c3nc4ccccc4nc3n(CCCN3C(=O)c4ccccc4C3=O)c12	EBV gp42 inh 83
C=CCn1c(SCC(=O)c2ccc(O)c(O)c2)nnc1-c1ccccc1OC	none
COCCCN1C(=O)/C(=C/c2ccc(CNS(=O)(=O)c3ccccc3)o2)C(C(=O)OC)=C1C	none
Cc1ccc(C)c(C(=O)N(Cc2nc(-c3ccc(Cl)cc3)no2)C(C)C)c1	WT yeast gro inh 69.9
N#Cc1c(/N=C/c2ccco2)oc(-c2ccccc2)c1-c1ccccc1	14-3-3 Bad PPI 93.0[fluorescence artefact?]
O=C(OCn1nnc2ccccc2c1=O)c1cc2ccccc2o1	eIF4E-4G inh 97.8 (no result: RBBP9 inhibitor)
O=C(c1cccc(F)c1)N1CCN(CC2CC3C=CC2C3)CC1 (stereo not drawn)	none
CCN1CCN(C(C)C(=O)NC2CCCCC2)CC1 (stereo not drawn)	none (no result: WT yeast gro inh)
O=C(COC(=O)Cc1cccc(C(F)(F)F)c1)NCC1CCCO1 (stereo not drawn)	NCF1 inh 64.8
O=c1cc2c(nn1Cc1ccc(Cl)cc1)-c1ccccc1CC2	WT yeast gro inh 59
CC(O)CNc1nc2ccccc2n1CC(=O)NCCc1ccc(Cl)cc1 (stereo not drawn)	eIF4E-4G inh 34
ClC(/C=N/n1cnnc1)=C/c1ccccc1	none (no result: WT yeast gro inh)
Cc1c(Cl)cccc1NC(=S)NCCc1ccc(C(F)(F)F)cc1	WT yeast gro inh 81.2
CC1=C/C(=N\NC(=S)NCCc2ccccc2)CC(C)(C)C1	WT yeast gro inh 70.2
CC(C)N(Cc1nc(-c2ccc(Cl)cc2)no1)C(=O)CCC1CCCC1	WT yeast gro inh 67.4
O=c1cc2c(nn1Cc1ccccc1Cl)-c1ccccc1CC2	WT yeast gro inh 69
Cc1ccccc1NC(=O)c1sc(Cl)nc1-c1ccccc1	NCF1 inh 68
COc1ccc2c(c1)C(C)=CC(C)(C)N2S(=O)(=O)c1ccc(C)cc1	none
